The source of these data is ChEMBL document CHEMBL3779787, “Amorfrutin C Induces Apoptosis and Inhibits Proliferation in Colon Cancer Cells through Targeting Mitochondria” (J Nat Prod, 2016).

Data set [1] has as its system HT-29. Briefly: Induction of apoptosis in human HT-29 cells at 30 uM after 24 hrs by annexin V-FLUOS/propidium iodide staining-based flow cytometry in presence of PPAR siRNA. It counts as functional, cell-based. A digest of the protocol: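 HT-29 transfected with PPARα/β/δ/γ siRNA pool (10 nM each) or 30 nM nonspecific siRNA, seeded 150 000 cells/well. After 48 h, 30 μM compound added for a further 24 h. Phosphatidylserine externalization by annexin V flow cytometry; means ± SEM, n = 6.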
A general note: In flow cytometry, cells or beads pass a laser one at a time.

In data set [2] the test system is MCF7. Briefly: Antiproliferative activity against human MCF7 cells assessed as cellular DNA content after 96 hrs by CyQUANT NF fluorescence assay. It counts as functional, cell-based. Conditions: MCF7, 96 h. A digest of the protocol:
(§1)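 Cells seeded at 750 (HT-29), 250 (PC-3) or 900 (T84, MCF7) cells/well, treated next day with concentration series for 72 h (HT-29, PC-3) or 96 h (T84, MCF7). Relative cell number from cellular DNA content by fluorescent DNA-binding dye. Variable-slope fit; efficiency = maximal inhibition (100% − Bottom) vs untreated; IC50 relative to the compound's own maximal efficiency.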

Data set [3] concerns HT-29. Nature of the data set: Induction of cell cycle arrest in human HT-29 cells assessed as accumulation at G0/G1 phase at 10 uM by flow cytometry (reference value: 66%). The data set is classed as functional.
The subject of data set [4] is HT-29. Briefly: Increase in extracellular acidification rate in human HT-29 cells at 2 uM measured for 20 to 150 mins by time-resolved fluorescence assay relative to control. The data set is classed as functional. A digest of the protocol: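 HT-29 cells seeded 80 000/well, incubated overnight at 37 °C without CO2. Washed and loaded with pH-sensitive time-resolved fluorescence probe in low-buffering medium (1 mM PBS pH 7.4, 20 mM glucose, salts), 10 min at 37 °C, then compound added, wells unsealed. Read 200 min at 37 °C; lifetime converted to pH, rate taken 20–150 min as H+ change/min; n = 8.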

For data set [5], the system named is HT-29. Nature of the data set: Induction of apoptosis in human HT-29 cells assessed as permanent opening of mitochondrial permeability transition pore at 30 uM after 30 mins calcein/CoCl2 staining-based fluorescence assay. It counts as functional, cell-based. The method, boiled down: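 Trypsinized HT-29 (10^6 cells/mL) in HBSS/Ca with 10 nM calcein and 400 μM CoCl2. Pretreated 60 min at 37 °C with 2 μM cyclosporin A or vehicle, then test compound for 30 min at 37 °C. Washed; mitochondrial calcein fluorescence by flow cytometry; means ± SEM, n = 6.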

Data set [6] relates to HT-29. Nature of the data set: Induction of apoptosis in human HT-29 cells assessed as increase in caspase 9 activity at 30 uM after 2 hrs by luminescent assay relative to control. The data set is classed as functional. The method, boiled down:
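HT-29 cells exposed to compound 2 h; effector/initiator caspase enzymatic activity measured by luminescent assays, normalized to control treatment; means ± SEM, n = 4.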

Data set [7] has as its system HT-29. Briefly: Antiproliferative activity against human HT-29 cells assessed as cellular DNA content after 72 hrs by CyQUANT NF fluorescence assay. It counts as functional, cell-based. Conditions: HT-29, 72 h. A digest of the protocol: as §1
The target in data set [8] is T1, Peroxisome proliferator-activated receptor gamma (Homo sapiens, UniProt P37231).
T1 sequence (P37231 whole entry): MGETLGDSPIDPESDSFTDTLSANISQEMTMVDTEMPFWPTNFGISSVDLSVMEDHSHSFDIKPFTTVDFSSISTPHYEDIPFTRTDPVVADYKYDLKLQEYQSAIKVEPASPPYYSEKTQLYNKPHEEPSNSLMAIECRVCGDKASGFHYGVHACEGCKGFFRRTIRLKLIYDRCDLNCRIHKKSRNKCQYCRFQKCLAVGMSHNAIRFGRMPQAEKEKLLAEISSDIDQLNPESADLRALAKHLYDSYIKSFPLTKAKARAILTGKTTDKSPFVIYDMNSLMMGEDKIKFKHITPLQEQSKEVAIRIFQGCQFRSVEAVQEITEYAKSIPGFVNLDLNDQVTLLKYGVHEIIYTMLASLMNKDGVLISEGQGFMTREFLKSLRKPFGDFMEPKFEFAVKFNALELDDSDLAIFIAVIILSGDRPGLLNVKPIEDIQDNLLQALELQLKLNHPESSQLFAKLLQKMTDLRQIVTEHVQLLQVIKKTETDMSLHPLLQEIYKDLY
Nature of the data set: Competitive binding affinity to PPARgamma (unknown origin) by TR-FRET assay. (In general: TR-FRET usually uses a lanthanide donor and a delayed reading to cut background.)

In data set [9] the test system is HT-29. Briefly: Induction of ROS generation in human HT-29 cells at 30 uM by CM-H2DCFDA staining-based fluorescence assay in presence of ascorbic acid. It counts as functional, cell-based. A digest of the protocol: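 HT-29 (15 000 cells/well) loaded with 50 μM CM-H2DCFDA in PBS for 30 min at 37 °C, washed, then 60 min in phenol red-free DMEM/F-12. 30 μM compound added alone or with NAC 1 mM, GSH 2.5 mM, D3T 25 μM, α-tocopherol 50 μM or ascorbic acid 500 μM. Fluorescence 485/530 nm read kinetically at 37 °C for 22 h; area under curve; means ± SEM, n = 7.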

Data set [10] has as its system HT-29. Briefly: Antiproliferative activity against human HT-29 cells assessed as cellular DNA content at 20 uM after 48 hrs by CyQUANT NF fluorescence assay in presence of 3H-1,2-dithiole-3-thione. It counts as functional, cell-based. The method, boiled down: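 HT-29 given concentration series of test compound with or without antioxidant (NAC 1 mM, GSH 2.5 mM, D3T 25 μM, α-tocopherol 50 μM, ascorbic acid 500 μM) for 48 h. Relative cell number from DNA-binding fluorescent dye; means ± SD, n = 4.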

In data set [11] the target is T2, Peroxisome proliferator-activated receptor alpha (Homo sapiens, UniProt Q07869).
T2 sequence (Q07869 whole entry): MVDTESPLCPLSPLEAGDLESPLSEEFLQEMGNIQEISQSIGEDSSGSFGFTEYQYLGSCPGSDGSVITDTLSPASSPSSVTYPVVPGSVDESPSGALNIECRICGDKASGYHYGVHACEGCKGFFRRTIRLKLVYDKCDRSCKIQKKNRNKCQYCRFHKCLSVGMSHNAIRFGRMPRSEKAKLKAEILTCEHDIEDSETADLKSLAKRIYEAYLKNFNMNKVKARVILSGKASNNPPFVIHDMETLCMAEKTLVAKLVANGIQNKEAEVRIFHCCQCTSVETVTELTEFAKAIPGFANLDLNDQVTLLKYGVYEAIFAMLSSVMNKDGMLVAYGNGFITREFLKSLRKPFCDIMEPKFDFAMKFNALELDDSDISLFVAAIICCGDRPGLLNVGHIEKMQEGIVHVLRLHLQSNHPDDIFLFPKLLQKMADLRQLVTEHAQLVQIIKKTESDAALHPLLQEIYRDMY
Briefly: Competitive binding affinity to PPARalpha (unknown origin) by TR-FRET assay.

Data set [12] is described as follows: Dissociation constant, pKa of the compound by UV metric method. The data set is classed as physicochemical. The method, boiled down: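 UV-metric titration with 0.15 M KCl at 25 °C: pH 12.0–2.0 at 32–26 μM in methanol/water cosolvent, and pH 12.5–8.9 at 30–21 μM in water.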
Data set [13] has as its system HT-29. Briefly: Downregulation of cyclin E2 expression in human HT-29 cells at 10 uM after 48 hrs by immunoblotting method. It counts as functional, cell-based. The method, boiled down: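 HT-29 exposed to 10 μM for 48 h; whole-cell lysates immunoblotted for the indicated proteins (total and cleaved PARP for the apoptosis line).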

Active and inactive are the calls of the source. The calls are words filed in the database; no cut-off is given here.

For `COc1c(CC=C(C)C)c(O)c(C(=O)O)c(CCc2ccccc2)c1CC=C(C)C`, the outcome in data set [1], in data set [5], in data set [10] and in data set [13] was Active. In addition, the IC50 in [2] turned out to be 14 µM; in [7], 8.1 µM. Moreover, the Activity in data set [3] is 89%. Besides, the “fold change (FC)” value in data set [4] and in data set [6] was 3 in each case. Besides, the Ki in [8] stood at 700 nM; in data set [11] it was 9.1 µM. Besides, the outcome in data set [9] was inactive. For the same compound, in data set [12], the pKa was determined as 3.5.

As usually defined, the IC50 is the concentration that gives 50% inhibition. For orientation: Ki means the equilibrium dissociation constant of an inhibitor or competing ligand from its target. Read a high Ki as lower affinity. By pKa is commonly meant the negative logarithm of the acid dissociation constant.
